Measured values from ChEMBL document CHEMBL4725317 (Bioorg Med Chem Lett, 2020).
Active and inactive are the calls of the source. The calls are words filed in the database; no cut-off is given here.

What was measured:
[1] = Stability of compound in human liver microsomes assessed as parent compound remaining at 1 uM measured at 10 mins in presence of NADPH; type: ADME, Microsome; settings: liver microsomes, read-out: Stabilty
Summary of the method: (§1)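 Test compound at 1 μM with human, mouse or rat liver microsomes (0.5 mg/ml protein) plus NADPH cofactor; final solvents 0.01% DMSO, 0.05% acetonitrile; percent parent remaining at 10 min. Verapamil, cerivastatin and warfarin as positive controls. SD given when multiple batches were tested.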

[2] = Stability of compound in mouse liver microsomes assessed as parent compound remaining at 1 uM measured at 10 mins in presence of NADPH; type: ADME, Microsome; settings: read-out: Stabilty; summary of the method: as §1
[3] = Stability of compound in rat liver microsomes assessed as parent compound remaining at 1 uM measured at 10 mins in presence of NADPH; type: ADME, Microsome; settings: liver microsomes, read-out: Stabilty; summary of the method: as §1
[4] = Clearance in Sprague-Dawley rat at 2 mg/kg, iv or 10 mg/kg, po; type: ADME, organism-based; settings: in vivo
Summary of the method: (§2)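 Male Sprague Dawley rats dosed 2 mg/kg IV (vehicle 20% HPbCD) or 10 mg/kg PO (vehicle 0.5% Methocel); pharmacokinetic parameters derived from plasma exposure.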

[5] = Volume of distribution at steady state in Sprague-Dawley rat at 2 mg/kg, iv or 10 mg/kg, po; type: ADME, organism-based; settings: in vivo, read-out: Vdss; summary of the method: as §2
[6] = Half life in Sprague-Dawley rat at 2 mg/kg, iv; type: ADME, organism-based; settings: in vivo; summary of the method: as §2
[7] = AUC (0 to infinity) in Sprague-Dawley rat at 2 mg/kg, iv or 10 mg/kg, po; type: ADME, organism-based; design: dose 10 mg/kg; settings: in vivo; summary of the method: as §2
[8] = Cmax in Sprague-Dawley rat at 2 mg/kg, iv or 10 mg/kg, po; type: ADME, organism-based; design: dose 10 mg/kg; settings: in vivo; summary of the method: as §2
[9] = Tmax in Sprague-Dawley rat at 2 mg/kg, iv or 10 mg/kg, po; type: ADME, organism-based; settings: in vivo; summary of the method: as §2
[10] = Oral bioavailability in Sprague-Dawley rat at 10 mg/kg; type: ADME, organism-based; settings: in vivo; summary of the method: as §2
[11] = Clearance in C57BL mouse at 5 mg/kg, iv or 20 mg/kg, po; type: ADME, organism-based; settings: in vivo
Summary of the method: (§3)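 Male C57 black mice given 5 mg/kg IV in 20% HPbCD or 20 mg/kg PO in 0.5% Methocel; plasma pharmacokinetic parameters derived from these dosings.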

[12] = Volume of distribution at steady state in C57BL mouse at 5 mg/kg, iv or 20 mg/kg, po; type: ADME, organism-based; settings: in vivo, read-out: Vdss; summary of the method: as §3
[13] = Half life in C57BL mouse at 5 mg/kg, iv; type: ADME, organism-based; settings: in vivo; summary of the method: as §3
[14] = AUC (0 to infinity) in C57BL mouse at 5 mg/kg, iv or 20 mg/kg, po; type: ADME, organism-based; design: dose 20 mg/kg; settings: in vivo; summary of the method: as §3
[15] = Cmax in C57BL mouse at 5 mg/kg, iv or 20 mg/kg, po; type: ADME, organism-based; design: dose 20 mg/kg; settings: in vivo; summary of the method: as §3
[16] = Tmax in C57BL mouse at 5 mg/kg, iv or 20 mg/kg, po; type: ADME, organism-based; settings: in vivo; summary of the method: as §3
[17] = Oral bioavailability in C57BL mouse at 20 mg/kg; type: ADME, organism-based; settings: in vivo; summary of the method: as §3
Rattus norvegicus [18] = experiment: Hypoglycemic activity in overnight fasted Sprague-Dawley rat assessed as percent reduction in blood glucose AUC at 1 mg/kg, po measured after 4 hrs post glucose challenge by OGTT relative to control; type: functional; design: scale not given: the % may be the effect or the level left
Summary of the method: (§4)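 Overnight-fasted SD rats dosed orally at 1 or 10 mg/kg in 0.5% Methocel (vehicle controls) 60 min before oral glucose challenge. […] N=8 per group; mean ± SEM; one-way ANOVA-Dunnett.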

Rattus norvegicus [19] = experiment: Hypoglycemic activity in overnight fasted Sprague-Dawley rat assessed as percent reduction in blood glucose AUC at 10 mg/kg, po measured after 4 hrs post glucose challenge by OGTT relative to control; type: functional; design: scale not given: the % may be the effect or the level left; summary of the method: as §4
[20] = In vivo inhibition of SGLT1/2 in overnight fasted Sprague-Dawley rat assessed as amount of urinary glucose excretion assessed per 4 hrs at 1 mg/kg, po; type: functional; summary of the method: as §4
[21] = In vivo inhibition of SGLT1/2 in overnight fasted Sprague-Dawley rat assessed as amount of urinary glucose excretion assessed per 4 hrs at 10 mg/kg, po; type: functional; summary of the method: as §4
Rattus norvegicus [22] = experiment: In vivo inhibition of SGLT1/2 in overnight fasted po dosed Sprague-Dawley rat assessed as reduction in blood glucose by OGTT; type: functional, organism-based; settings: dose mg/kg 1-10
Rattus norvegicus [23] = experiment: Hypoglycemic activity in overnight fasted po dosed Sprague-Dawley rat assessed as reduction in blood glucose treated 60 mins prior to glucose challenge by OGTT; type: functional, organism-based; settings: dose mg/kg 1-10, time 60.0 min
Rattus norvegicus [24] = experiment: Hypoglycemic activity in overnight fasted po dosed Sprague-Dawley rat assessed as reduction in blood glucose AUC treated 60 mins prior to glucose challenge and measured up to 120 mins by OGTT; type: functional, organism-based; settings: dose mg/kg 1-10, time 60.0 min
Mus musculus [25] = experiment: Antihyperglycemic activity in db/db mouse assessed as decrease in blood glucose level at 10 mg/kg, po administered as single dose measured up to 24 hrs; type: functional, organism-based; settings: time hrs <=24
Summary of the method: (§5)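 Male db/db mice given a single oral 10 mg/kg dose or vehicle; fed blood glucose followed up to 24 h and 24-h urinary glucose excretion collected. Mean ± SE versus vehicle controls.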

Mus musculus [26] = experiment: Antihyperglycemic activity in db/db mouse assessed as increase in urinary glucose excretion at 10 mg/kg, po administered as single dose measured up to 24 hrs; type: functional, organism-based; settings: time hrs <=24; summary of the method: as §5
[27] = biological target: T1, Sodium/glucose cotransporter 1 (Homo sapiens) (UniProt P13866); experiment: Inhibition of human SGLT1 expressed in CHO cells assessed as reduction in [14C]-methyl-alpha -D-glucopyranoside accumulation at 0.3 uM relative to control; type: cell-based
T1 sequence (whole entry): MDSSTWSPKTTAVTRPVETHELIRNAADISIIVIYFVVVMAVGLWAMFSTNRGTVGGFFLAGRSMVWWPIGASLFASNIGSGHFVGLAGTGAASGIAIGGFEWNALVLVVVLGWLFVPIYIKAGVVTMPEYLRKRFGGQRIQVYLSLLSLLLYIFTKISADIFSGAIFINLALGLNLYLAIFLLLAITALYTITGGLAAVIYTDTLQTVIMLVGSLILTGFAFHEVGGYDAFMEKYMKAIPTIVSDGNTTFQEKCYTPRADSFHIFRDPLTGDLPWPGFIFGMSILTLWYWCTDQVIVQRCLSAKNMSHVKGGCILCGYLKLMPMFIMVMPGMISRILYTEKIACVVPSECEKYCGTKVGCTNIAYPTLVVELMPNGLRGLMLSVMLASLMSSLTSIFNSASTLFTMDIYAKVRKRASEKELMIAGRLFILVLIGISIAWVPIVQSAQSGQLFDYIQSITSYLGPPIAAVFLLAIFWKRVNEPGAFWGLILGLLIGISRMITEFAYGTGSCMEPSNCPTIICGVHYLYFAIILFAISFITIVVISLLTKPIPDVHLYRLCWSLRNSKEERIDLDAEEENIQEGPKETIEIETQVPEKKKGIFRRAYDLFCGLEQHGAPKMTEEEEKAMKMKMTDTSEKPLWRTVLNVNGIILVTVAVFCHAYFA
Summary of the method: (§6)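 CHO cells expressing human SGLT1 or SGLT2; inhibition of [14C]methyl D-glucopyranoside (AMG) accumulation measured with test compound at 0.3 μM.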

[28] = biological target: T2, Sodium/glucose cotransporter 2 (Homo sapiens) (UniProt P31639); experiment: Inhibition of human SGLT2 expressed in CHO cells assessed as reduction in [14C]-methyl-alpha -D-glucopyranoside accumulation at 0.3 uM relative to control; type: cell-based; summary of the method: as §6
T2 sequence (whole entry): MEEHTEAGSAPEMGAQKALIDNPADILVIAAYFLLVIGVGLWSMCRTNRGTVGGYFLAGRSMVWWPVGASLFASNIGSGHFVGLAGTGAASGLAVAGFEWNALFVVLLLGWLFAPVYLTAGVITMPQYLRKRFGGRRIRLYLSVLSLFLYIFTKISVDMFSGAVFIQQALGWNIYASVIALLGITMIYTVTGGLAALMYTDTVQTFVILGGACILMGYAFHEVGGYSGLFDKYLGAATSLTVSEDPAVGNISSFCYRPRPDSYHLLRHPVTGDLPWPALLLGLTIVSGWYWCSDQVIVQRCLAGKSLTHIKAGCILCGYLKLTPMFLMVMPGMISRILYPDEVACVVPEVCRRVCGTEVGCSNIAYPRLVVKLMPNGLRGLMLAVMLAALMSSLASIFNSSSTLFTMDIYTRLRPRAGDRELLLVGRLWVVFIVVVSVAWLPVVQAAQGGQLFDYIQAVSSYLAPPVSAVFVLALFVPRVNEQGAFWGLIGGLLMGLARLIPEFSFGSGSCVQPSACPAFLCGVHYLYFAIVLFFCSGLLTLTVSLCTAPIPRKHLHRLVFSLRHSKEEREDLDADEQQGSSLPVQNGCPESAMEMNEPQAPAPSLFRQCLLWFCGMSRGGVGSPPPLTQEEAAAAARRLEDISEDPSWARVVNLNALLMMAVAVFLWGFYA

## COc1cc(O)c([C@@H]2O[C@H](CO)C(F)(F)[C@H](O)[C@H]2O)cc1Cc1ccc2c(c1)CCCO2
[1]
  remaining at 10 min, 1 µM: 95%
[2]
  remaining at 10 min, 1 µM: 85%
[3]
  remaining at 10 min, 1 µM: 57%
[4]
  clearance: 75.6 mL/min/kg
[5]
  Vd: 3.85 L/kg
[6]
  half-life: 137 min
[7]
  AUC(0-inf): 524 ng·h/mL
[8]
  Cmax: 258 ng/mL
[9]
  Tmax: 15 min
[10]
  bioavailability: 22.3%
[11]
  clearance: 19 mL/min/kg
[12]
  Vd: 0.96 L/kg
[13]
  half-life: 49.8 min
[14]
  AUC(0-inf): 9160 ng·h/mL
[15]
  Cmax: 4680 ng/mL
[16]
  Tmax: 60 min
[17]
  bioavailability: 52.1%
Rattus norvegicus [18]
  Activity: 38.3%
Rattus norvegicus [19]
  Activity: 60.7%
[20]
  Activity: 0.002 g
[21]
  Activity: 0.2 g
Rattus norvegicus [22]
  inhibition: Dose-dependent effect
Rattus norvegicus [23]
  Activity: Dose-dependent effect
Rattus norvegicus [24]
  Activity: Dose-dependent effect
Mus musculus [25]
  Activity: Active
Mus musculus [26]
  Activity: Active

## OC[C@H]1O[C@@H](c2cc(Cc3ccc4c(c3)OCCO4)c(Cl)cc2O)[C@H](O)[C@@H](O)C1(F)F
[1]
  remaining at 10 min, 1 µM: 96%
[2]
  remaining at 10 min, 1 µM: 74%
[3]
  remaining at 10 min, 1 µM: 18%

## COc1cc(O)c([C@@H]2O[C@H](CO)C(F)(F)[C@H](O)[C@H]2O)cc1Cc1ccc2c(c1)OCCO2
[1]
  remaining at 10 min, 1 µM: 99%
[2]
  remaining at 10 min, 1 µM: 97%
[3]
  remaining at 10 min, 1 µM: 26%

## COc1cc(O)c([C@@H]2O[C@H](CO)C(F)(F)[C@H](O)[C@H]2O)cc1Cc1cc2ccccc2s1
[1]
  remaining at 10 min, 1 µM: 103%
[2]
  remaining at 10 min, 1 µM: 111%
[3]
  remaining at 10 min, 1 µM: 98%

## COc1cc(Cl)c(Cc2ccc3c(c2)OCCO3)cc1[C@@H]1O[C@H](CO)C(F)(F)[C@H](O)[C@H]1O
[27]
  inhibition: 37%
[28]
  inhibition: 78%

## COc1ccc(Cc2cc([C@@H]3O[C@H](CO)C(F)(F)[C@H](O)[C@H]3O)c(O)cc2Cl)cc1
[1]
  remaining at 10 min, 1 µM: 90%
[2]
  remaining at 10 min, 1 µM: 97%
[3]
  remaining at 10 min, 1 µM: 58%
[4]
  clearance: 10.9 mL/min/kg
[5]
  Vd: 1.89 L/kg
[6]
  half-life: 291 min
[7]
  AUC(0-inf): 2700 ng·h/mL
[8]
  Cmax: 549 ng/mL
[9]
  Tmax: 25.2 min
[10]
  bioavailability: 17.4%
Rattus norvegicus [18]
  Activity: 38.4%
Rattus norvegicus [19]
  Activity: 62.8%
[20]
  Activity: 0.099 g
Rattus norvegicus [22]
  inhibition: Dose-dependent effect

## C[C@]1(F)[C@H](O)[C@@H](O)[C@H](c2cc(Cc3ccc4c(c3)OCCO4)c(Cl)cc2O)O[C@@H]1CO
[1]
  remaining at 10 min, 1 µM: 74%
[2]
  remaining at 10 min, 1 µM: 96%
[3]
  remaining at 10 min, 1 µM: 56%
